IC50, inhibition and Activity data for seven molecules are collected here from ChEMBL document CHEMBL1287657, “Synthesis and biological activities of new furo[3,4-b]carbazoles: potential topoisomerase II inhibitors” (Eur J Med Chem, 2010).

The test system of one test is HL-60. In words: Cytotoxicity against human HL60 cells. It is filed as functional, cell-based.
Test [1] deals with DNA topoisomerase 2-alpha (Homo sapiens) (UniProt P11388). In words: Inhibition of human topoisomerase 2-mediated relaxation of supercoiled PUC19 DNA at 20 to 50 uM uM after 20 mins using ethidium bromide staining by agarose gel electrophoresis. Summed up:
(§1)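 Native supercoiled pUC19 plasmid (350 ng) incubated with 4 units human topoisomerase II, with or without compound at several concentrations; etoposide run as reference. Relaxation/cleavage products separated by gel electrophoresis and scored for supercoiled, relaxed and broken DNA forms.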

Test [2] shares this target. In words: Inhibition of human topoisomerase 2-mediated relaxation of supercoiled PUC19 DNA at 1 to 100 uM uM after 20 mins using ethidium bromide staining by agarose gel electrophoresis. The method in brief:
as §1

Test [3] is described as follows: Cytotoxicity against human HL60/MX2 cells. Format: functional, cell-based.
The subject of another test is Calf thymus DNA. In words: Binding affinity to calf thymus DNA assessed as change in melting temperature. Format: nucleic-acid assay. The settings on record: Bos taurus.

In general, IC50 refers to the concentration needed to halve the response being measured. A high value points to weaker potency.

Calls of active or inactive are those of the source. The rule behind the calls is not given here.

DNA topoisomerase 2-alpha (Homo sapiens), sequence (P11388 whole entry): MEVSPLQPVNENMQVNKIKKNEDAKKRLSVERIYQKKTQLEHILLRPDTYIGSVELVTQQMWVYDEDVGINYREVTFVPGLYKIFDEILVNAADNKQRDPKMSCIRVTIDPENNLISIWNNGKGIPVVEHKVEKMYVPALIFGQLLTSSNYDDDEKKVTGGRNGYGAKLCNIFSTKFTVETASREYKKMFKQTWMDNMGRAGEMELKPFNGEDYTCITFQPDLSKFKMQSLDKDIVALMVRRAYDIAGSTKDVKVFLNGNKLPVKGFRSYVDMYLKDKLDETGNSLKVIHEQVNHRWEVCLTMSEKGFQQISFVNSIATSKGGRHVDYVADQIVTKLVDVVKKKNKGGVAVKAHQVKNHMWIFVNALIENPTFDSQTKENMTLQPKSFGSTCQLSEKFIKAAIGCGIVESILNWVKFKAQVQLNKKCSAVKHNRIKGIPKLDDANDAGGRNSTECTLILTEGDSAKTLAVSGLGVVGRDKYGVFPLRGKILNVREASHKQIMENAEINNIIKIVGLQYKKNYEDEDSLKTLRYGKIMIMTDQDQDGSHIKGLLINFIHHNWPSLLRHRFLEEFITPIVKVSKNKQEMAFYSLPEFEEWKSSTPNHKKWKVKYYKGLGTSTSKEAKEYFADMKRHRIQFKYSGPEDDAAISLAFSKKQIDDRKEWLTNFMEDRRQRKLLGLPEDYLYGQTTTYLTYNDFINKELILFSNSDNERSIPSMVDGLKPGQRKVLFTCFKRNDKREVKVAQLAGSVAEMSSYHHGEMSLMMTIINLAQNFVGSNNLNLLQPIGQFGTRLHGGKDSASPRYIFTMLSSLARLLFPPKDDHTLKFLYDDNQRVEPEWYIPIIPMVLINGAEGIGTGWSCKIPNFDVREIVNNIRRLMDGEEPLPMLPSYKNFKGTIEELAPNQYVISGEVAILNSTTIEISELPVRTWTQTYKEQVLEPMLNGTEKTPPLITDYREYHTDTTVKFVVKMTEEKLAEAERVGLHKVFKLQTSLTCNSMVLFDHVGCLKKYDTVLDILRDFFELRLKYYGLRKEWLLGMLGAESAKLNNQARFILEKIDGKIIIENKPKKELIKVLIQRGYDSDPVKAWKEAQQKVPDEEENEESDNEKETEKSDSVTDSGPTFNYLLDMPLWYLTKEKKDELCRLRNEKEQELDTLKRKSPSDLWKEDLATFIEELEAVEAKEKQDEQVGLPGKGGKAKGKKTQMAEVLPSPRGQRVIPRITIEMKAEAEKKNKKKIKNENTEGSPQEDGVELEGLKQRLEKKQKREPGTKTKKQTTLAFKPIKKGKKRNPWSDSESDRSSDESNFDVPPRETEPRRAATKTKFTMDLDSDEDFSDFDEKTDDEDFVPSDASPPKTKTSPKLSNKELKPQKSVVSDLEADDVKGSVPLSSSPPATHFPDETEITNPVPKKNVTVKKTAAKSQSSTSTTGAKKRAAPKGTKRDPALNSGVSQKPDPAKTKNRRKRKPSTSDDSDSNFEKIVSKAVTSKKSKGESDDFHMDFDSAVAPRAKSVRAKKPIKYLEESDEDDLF

On to `COc1cc(-c2c3c(cc4c2[nH]c2ccccc24)COC3=O)cc(O)c1O`, for which the IC50 with HL-60 stood at 150 nM; in test [3], 170 nM. The inhibition entry in test [1] and in test [2] was “Active” throughout. In addition, the result with Calf thymus DNA was inactive.
Turning to `COc1cc(-c2c3c(cc4c2[nH]c2ccccc24)COC3=O)cc(OC)c1OC`, in test [1], the inhibition result was “inactive”.
With `COc1cc([C@@H]2c3cc4c(cc3[C@@H](O[C@@H]3O[C@@H]5CO[C@@H](C)O[C@H]5[C@H](O)[C@H]3O)[C@H]3COC(=O)[C@H]23)OCO4)cc(OC)c1O`, in test [1], the inhibition result was “Active”.
The same measure, in the same setting: to `O=C1OCc2cc3c([nH]c4ccccc43)c(-c3ccc4c(c3)OCO4)c21` belongs “inactive”.
`COc1ccc(-c2c3c(cc4c2[nH]c2ccccc24)COC3=O)cc1`: the inhibition entry in test [1] is “inactive”.
With `COc1cc(OC)cc(-c2c3c(cc4c2[nH]c2ccccc24)COC3=O)c1`, the inhibition entry in test [1] was “inactive”.
Regarding `COc1ccc(-c2c3c(cc4c2[nH]c2ccccc24)COC3=O)cc1OC`, the inhibition entry in test [1] was “inactive”. In addition, the outcome in the test on Calf thymus DNA was inactive.
